# Key:
# Type in all cases: functional
# [1] = test system: NCI-H460; assay: Growth inhibition of human NCI-H460 cells at 10 uM after 48 hrs by WST-8 assay; settings: NCI-H460, 48 h, read-out: GI
# Procedure, shortened: (§1)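 ATCC cells kept in DMEM with 10% FBS and antibiotics at 37 °C, 5% CO2. Seeded 5×10^3/well, incubated overnight, then treated with compound for 48 h against a DMSO vehicle control (≤0.1%). CCK-8 (WST-8) reduction by live-cell dehydrogenases read at 450 nm (corrected 650 nm) after 4 h at 37 °C. Viable cells expressed as % of the DMSO control.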
# [2] = test system: Calu-1; assay: Growth inhibition of human Calu1 cells at 10 uM after 48 hrs by WST-8 assay; settings: Calu-1, 48 h, read-out: GI; procedure, shortened: as §1
# [3] = test system: HCT-116; assay: Growth inhibition of human HCT116 cells at 10 uM after 48 hrs by WST-8 assay; settings: HCT-116, 48 h, read-out: GI; procedure, shortened: as §1
# [4] = test system: ACHN; assay: Growth inhibition of human ACHN cells at 10 uM after 48 hrs by WST-8 assay; settings: read-out: GI; procedure, shortened: as §1
# [5] = test system: PANC-1; assay: Growth inhibition of human PANC1 cells at 10 uM after 48 hrs by WST-8 assay; settings: PANC-1, 48 h, read-out: GI; procedure, shortened: as §1
SMILES,inhibition of growth at 10 µM [1] [%],inhibition of growth at 10 µM [2] [%],inhibition of growth at 10 µM [3] [%],inhibition of growth at 10 µM [4] [%],inhibition of growth at 10 µM [5] [%]
CC(C)CC(=O)c1c(O)c(C(=O)CC(C)C)c(O)c(C(c2ccc3c(c2)Cc2ccccc2-3)c2c(O)c(C(=O)CC(C)C)c(O)c(C(=O)CC(C)C)c2O)c1O,15,0,0,17,18
CC(=O)c1c(O)c(Cc2c(O)c(C(C)=O)c(O)c(C(C)=O)c2O)c(O)c(C(C)=O)c1O,0,39,8,46,22
CC(C)CC(=O)c1c(O)c(C=O)c(O)c(C(c2ccc(OCc3ccccc3)cc2)c2c(O)c(C=O)c(O)c(C(=O)CC(C)C)c2O)c1O,49,30,48,44,6
CC(C)CC(=O)c1c(O)c(C(=O)CC(C)C)c(O)c(C(C)c2c(O)c(C(=O)CC(C)C)c(O)c(C(=O)CC(C)C)c2O)c1O,12,12,25,11,0
CC(C)CC(=O)c1c(O)c(C=O)c(O)c(C(c2ncc[nH]2)c2c(O)c(C=O)c(O)c(C(=O)CC(C)C)c2O)c1O,22,0,18,38,0
CC(C)CC(=O)c1c(O)c(C(=O)CC(C)C)c(O)c(C(c2c(O)c(C(=O)CC(C)C)c(O)c(C(=O)CC(C)C)c2O)c2cccc3ccccc23)c1O,26,15,0,6,17
CC(C)CC(=O)c1c(O)c(C=O)c(O)c(Cc2c(O)c(C=O)c(O)c(C(=O)CC(C)C)c2O)c1O,0,29,9,35,15
CC(C)CC(=O)c1c(O)c(C=O)c(O)c(C(c2ccc(-c3ccccc3)cc2)c2c(O)c(C=O)c(O)c(C(=O)CC(C)C)c2O)c1O,28,0,5,0,0
CC(C)C(=O)c1c(O)c(Cc2c(O)c(C(=O)C(C)C)c(O)c(C(=O)C(C)C)c2O)c(O)c(C(=O)C(C)C)c1O,25,16,6,30,12
CC(C)CC(=O)c1c(O)c(C=O)c(O)c(C(c2ccncc2)c2c(O)c(C=O)c(O)c(C(=O)CC(C)C)c2O)c1O,0,17,0,21,5
CC(C)CC(=O)c1c(O)c(C(=O)CC(C)C)c(O)c(C(c2ncc[nH]2)c2c(O)c(C(=O)CC(C)C)c(O)c(C(=O)CC(C)C)c2O)c1O,15,11,0,0,0
CC(C)CC(=O)c1c(O)c(C(=O)CC(C)C)c(O)c(C(c2cc3ccccc3o2)c2c(O)c(C(=O)CC(C)C)c(O)c(C(=O)CC(C)C)c2O)c1O,37,56,20,7,0
CC(C)CC(=O)c1c(O)c(C=O)c(O)c(C(c2ccc(C(F)(F)F)cc2C(F)(F)F)c2c(O)c(C=O)c(O)c(C(=O)CC(C)C)c2O)c1O,5,6,14,0,0
CC(C)C(=O)c1c(O)cc(O)c(C(=O)C(C)C)c1O,22,15,0,33,0
CC(C)CC(=O)c1c(O)c(C(=O)CC(C)C)c(O)c(C(c2c(O)c(C(=O)CC(C)C)c(O)c(C(=O)CC(C)C)c2O)C2CCCCC2)c1O,29,18,0,14,0
CC(=O)c1c(O)c(C(C)=O)c(O)c(C(c2ccccn2)c2c(O)c(C(C)=O)c(O)c(C(C)=O)c2O)c1O,0,24,11,12,0
CC(C)CC(=O)c1c(O)c(C=O)c(O)c(C(c2cc3ccccc3o2)c2c(O)c(C=O)c(O)c(C(=O)CC(C)C)c2O)c1O,5,2,11,6,0
CCC(c1c(O)c(C(=O)CC(C)C)c(O)c(C(=O)CC(C)C)c1O)c1c(O)c(C(=O)CC(C)C)c(O)c(C(=O)CC(C)C)c1O,10,10,22,0,0
CC(C)CC(=O)c1c(O)c(Cc2c(O)c(C(=O)CC(C)C)c(O)c(C(=O)CC(C)C)c2O)c(O)c(C(=O)CC(C)C)c1O,3,7,1,35,0
CC(C)CC(=O)c1c(O)cc(O)c(C(=O)CC(C)C)c1O,46,0,55,30,0
CC(=O)c1c(O)c(C(C)=O)c(O)c(C(c2ccccc2)c2c(O)c(C(C)=O)c(O)c(C(C)=O)c2O)c1O,29,47,0,29,0
CC(=O)c1c(O)cc(O)c(C(C)=O)c1O,25,0,0,44,0
CC(=O)c1c(O)c(C(C)=O)c(O)c(C(C)c2c(O)c(C(C)=O)c(O)c(C(C)=O)c2O)c1O,0,38,3,19,0

# Reference: ChEMBL document CHEMBL1955790, “One pot synthesis and anticancer activity of dimeric phloroglucinols” (Bioorg Med Chem Lett, 2012)
